Source: ChEMBL document CHEMBL1275524, “Activities of antifungal agents against yeasts and filamentous fungi: assessment according to the methodology of the European Committee on Antimicrobial Susceptibility Testing” (2008)
Converted amounts (≈) assume the structure as drawn.

How the values were obtained:
Type in all cases: functional
[1] = test system: Aspergillus terreus; experiment: Antifungal activity against Aspergillus terreus by EUCAST method
[2] = test system: Aspergillus flavus; experiment: Antifungal activity against Aspergillus flavus
[3] = test system: Sporothrix schenckii; experiment: Antifungal activity against Sporothrix schenckii
How it was run: (§1)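 Broth microdilution following the EUCAST reference procedure for spore-forming moulds, in flat-bottom plates with RPMI 1640 plus 2% glucose. Inoculum was 2 × 10^5 to 5 × 10^5 CFU/ml. MICs were read visually at 24 and 48 h as 100% growth reduction versus a drug-free control for polyenes and azoles. MEC was used for caspofungin. Tests were run in duplicate and repeated twice.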

[4] = test system: Clavispora lusitaniae; experiment: Antifungal activity against Candida lusitaniae by EUCAST method
How it was run: (§2)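 Broth microdilution in flat-bottom plates in RPMI 1640 with 2% glucose; inoculum 0.5 × 105 to 2.5 × 10^5 CFU/ml. MICs were read spectrophotometrically at 24 h. AMB endpoint: ≥90% growth reduction vs drug-free control well. Azole and CPF endpoint: 50% reduction in optical density. MFC was taken as the lowest concentration giving 99% killing.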

[5] = test system: Candida tropicalis; experiment: Antifungal activity against Candida tropicalis; how it was run: as §2
[6] = test system: Curvularia australiensis; experiment: Antifungal activity against Bipolaris australiensis by EUCAST method
How it was run: (§3)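 Dematiaceous fungi were tested by the EUCAST spore-forming mold reference procedure: flat-bottom microdilution plates, RPMI 1640 plus 2% glucose, inoculum 2 × 105 to 5 × 10^5 CFU/ml. Endpoints were read visually at 24 and 48 h. Polyenes and azoles: 100% growth reduction vs drug-free control. CPF: minimum effective concentration. Run in duplicate and repeated twice.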

[7] = test system: Penicillium sp.; experiment: Antifungal activity against Penicillium species by EUCAST method
[8] = test system: Pichia kudriavzevii; experiment: Antifungal activity against Candida krusei
How it was run: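 EUCAST broth microdilution for yeasts in flat-bottom plates, RPMI 1640 with 2% glucose, inoculum 0.5 × 105 to 2.5 × 10^5 CFU/ml. […] MFC is the lowest concentration giving 99% killing.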

[9] = test system: Curvularia lunata; experiment: Antifungal activity against Curvularia lunata by EUCAST method; how it was run: as §3
[10] = Antifungal activity against Rhizopus microsporus var. oligosporus by EUCAST method; how it was run: as §1
[11] = test system: Rhizopus arrhizus; experiment: Antifungal activity against Rhizopus oryzae; how it was run: as §1
[12] = test system: Aspergillus fumigatus; experiment: Antifungal activity against Aspergillus fumigatus
[13] = test system: Meyerozyma guilliermondii; experiment: Antifungal activity against Candida guilliermondii by EUCAST method; how it was run: as §2
[14] = test system: Geotrichum candidum; experiment: Antifungal activity against Geotrichum candidum
[15] = test system: Fusarium solani; experiment: Antifungal activity against Fusarium solani
[16] = test system: Lichtheimia corymbifera; experiment: Antifungal activity against Absidia corymbifera
[17] = test system: Candida albicans; experiment: Antifungal activity against Candida albicans; how it was run: as §2
[18] = test system: Scedosporium apiospermum; experiment: Antifungal activity against Scedosporium apiospermum by EUCAST method; how it was run: as §1
[19] = test system: Rhizomucor; experiment: Antifungal activity against Rhizomucor species by EUCAST method; how it was run: as §1
[20] = test system: Talaromyces marneffei; experiment: Antifungal activity against Penicillium marneffei
[21] = test system: Lichtheimia corymbifera; experiment: Antifungal activity against Absidia corymbifera by EUCAST method
[22] = test system: Pichia kudriavzevii; experiment: Antifungal activity against Candida krusei by EUCAST method; how it was run: as §2
[23] = test system: Candida parapsilosis; experiment: Antifungal activity against Candida parapsilosis; conditions: Lodderomyces parapsilosis; how it was run: as §2
[24] = test system: Talaromyces marneffei; experiment: Antifungal activity against Penicillium marneffei by EUCAST method
[25] = test system: Aspergillus terreus; experiment: Antifungal activity against Aspergillus terreus
[26] = test system: Candida tropicalis; experiment: Antifungal activity against Candida tropicalis by EUCAST method; how it was run: as §2
[27] = test system: Curvularia australiensis; experiment: Antifungal activity against Bipolaris australiensis; how it was run: as §3
[28] = test system: Trichosporon inkin; experiment: Antifungal activity against Trichosporon inkin by EUCAST method
How it was run: (§4)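 Nonfermentative yeasts were tested by the EUCAST microdilution recommendations with one change: plates were sealed and agitated at 350 rpm and 30°C for 48 h.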

[29] = test system: Meyerozyma guilliermondii; experiment: Antifungal activity against Candida guilliermondii; how it was run: as §2
[30] = test system: Mucor; experiment: Antifungal activity against Mucor species by EUCAST method
[31] = test system: Aspergillus flavus; experiment: Antifungal activity against Aspergillus flavus by EUCAST method
[32] = test system: Trichosporon inkin; experiment: Antifungal activity against Trichosporon inkin; how it was run: as §4
[33] = test system: Penicillium sp.; experiment: Antifungal activity against Penicillium species
[34] = Antifungal activity against Rhinocladiella aquaspersa by EUCAST method; how it was run: as §3
[35] = test system: Lomentospora prolificans; experiment: Antifungal activity against Scedosporium prolificans; how it was run: as §1

SMILES: CC[C@@H]([C@H](C)O)n1ncn(-c2ccc(N3CCN(c4ccc(OC[C@@H]5CO[C@@](Cn6cncn6)(c6ccc(F)cc6F)C5)cc4)CC3)cc2)c1=O [POSACONAZOLE]
- MIC [1]: 0.19 µg/mL (≈ 0.271 µM)
- MFC [2]: 0.5 µg/mL (≈ 0.713 µM)
- MFC [3]: 0.5 µg/mL (≈ 0.713 µM)
- MIC [4]: 0.06 µg/mL (≈ 0.0856 µM)
- MFC [5]: > 0.12 µg/mL
- MIC [6]: 0.12 µg/mL (≈ 0.171 µM)
- MIC [7]: 0.05 µg/mL (≈ 0.0713 µM)
- MFC [8]: 0.5 µg/mL (≈ 0.713 µM)
- MIC [9]: 0.25 µg/mL (≈ 0.357 µM)
- MIC [10]: 5.33 µg/mL (≈ 7.61 µM)
- MFC [11]: 2 µg/mL (≈ 2.85 µM)
- MFC [12]: 0.5 µg/mL (≈ 0.713 µM)
- MIC [13]: 0.45 µg/mL (≈ 0.642 µM)
- MFC [14]: > 8 µg/mL
- MFC [15]: > 8 µg/mL
- MFC [16]: 2 µg/mL (≈ 2.85 µM)
- MFC [17]: 0.12 µg/mL (≈ 0.171 µM)
- MIC [18]: 1 µg/mL (≈ 1.43 µM)
- MIC [19]: 2.23 µg/mL (≈ 3.18 µM)
- MFC [20]: 0.25 µg/mL (≈ 0.357 µM)
- MIC [21]: 0.29 µg/mL (≈ 0.414 µM)
- MIC [22]: 0.68 µg/mL (≈ 0.97 µM)
- MFC [23]: 0.06 µg/mL (≈ 0.0856 µM)
- MIC [24]: 0.06 µg/mL (≈ 0.0856 µM)
- MFC [25]: 0.5 µg/mL (≈ 0.713 µM)
- MIC [26]: 0.12 µg/mL (≈ 0.171 µM)
- MFC [27]: 0.125 µg/mL (≈ 0.178 µM)
- MIC [28]: 0.28 µg/mL (≈ 0.4 µM)
- MFC [29]: 0.25 µg/mL (≈ 0.357 µM)
- MIC [30]: 0.72 µg/mL (≈ 1.03 µM)
- MIC [31]: 0.21 µg/mL (≈ 0.3 µM)
- MFC [32]: 0.5 µg/mL (≈ 0.713 µM)
- MFC [33]: 0.5 µg/mL (≈ 0.713 µM)
- MIC [34]: 0.06 µg/mL (≈ 0.0856 µM)
- MFC [35]: > 8 µg/mL
